System: Fibroblast
Experiment: Multiplex assay against human fibroblast
Format: toxicity, cell-based
How it was run: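 Cells stained live at seeding with Hoechst33342, BioTracker Green Microtubule Cytoskeleton Dye, MitoTracker Red and Annexin V Alexa Fluor 680 were imaged on a CQ1 microscope at 37°C and 5% CO2 after compound addition. Their classification by CellPathfinder machine-learning gating ran from Hoechst high-intensity objects versus normal cells, to healthy, pyknosed or fragmented nuclei among normal cells, to mitotic or apoptotic among pyknosed cells. Tubulin, mitochondrial-mass and membrane-permeability phenotypes are per cents of healthy-nucleus cells.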

[1] = 12 h, 1 µM, compound concentration 1 uM, replicate 1
[2] = 12 h, 1 µM, compound concentration 1 uM, replicate 2
[3] = 12 h, 10 µM, compound concentration 10 uM, replicate 1
[4] = 12 h, 10 µM, compound concentration 10 uM, replicate 2
[5] = 24 h, 1 µM, compound concentration 1 uM, replicate 1
[6] = 24 h, 1 µM, compound concentration 1 uM, replicate 2
[7] = 24 h, 10 µM, compound concentration 10 uM, replicate 1
[8] = 24 h, 10 µM, compound concentration 10 uM, replicate 2
[9] = 48 h, 1 µM, compound concentration 1 uM, replicate 1
[10] = 48 h, 1 µM, compound concentration 1 uM, replicate 2
[11] = 48 h, 10 µM, compound concentration 10 uM, replicate 1
[12] = 48 h, 10 µM, compound concentration 10 uM, replicate 2

## Cc1cc(O)c(-c2ccc([C@@H](C)CN(C)C)cc2)c2c1[nH]c(=O)c1sccc12
[1]
  Population Apoptotic (%): 59%
  Population Fragmented Nuclei (%): 12%
  Population Healthy Nuclei (%): 67%
  Population Hoechst High Intensity Objects (%): 7%
  Population Membrane Permeable-Phenotype (%): 1%
  Population Mitochondria Different-Phenotype (%): 17%
  Population Mitotic Cells (%): 40%
  Population Normal (%): 92%
  Population Pyknosed Nuclei (%): 20%
  Population Tubulin-Different-Phenotype (%): 44%
  Total Cell Count: 145
[2]
  Population Apoptotic (%): 50%
  Population Fragmented Nuclei (%): 22%
  Population Healthy Nuclei (%): 56%
  Population Hoechst High Intensity Objects (%): 2%
  Population Membrane Permeable-Phenotype (%): 4%
  Population Mitochondria Different-Phenotype (%): 12%
  Population Mitotic Cells (%): 50%
  Population Normal (%): 97%
  Population Pyknosed Nuclei (%): 21%
  Population Tubulin-Different-Phenotype (%): 52%
  Total Cell Count: 115
[3]
  Population Apoptotic (%): 69%
  Population Fragmented Nuclei (%): 19%
  Population Healthy Nuclei (%): 63%
  Population Hoechst High Intensity Objects (%): 6%
  Population Membrane Permeable-Phenotype (%): 0%
  Population Mitochondria Different-Phenotype (%): 40%
  Population Mitotic Cells (%): 30%
  Population Normal (%): 93%
  Population Pyknosed Nuclei (%): 16%
  Population Tubulin-Different-Phenotype (%): 90%
  Total Cell Count: 146
[4]
  Population Apoptotic (%): 70%
  Population Fragmented Nuclei (%): 28%
  Population Healthy Nuclei (%): 55%
  Population Hoechst High Intensity Objects (%): 5%
  Population Membrane Permeable-Phenotype (%): 2%
  Population Mitochondria Different-Phenotype (%): 19%
  Population Normal (%): 94%
  Population Pyknosed Nuclei (%): 15%
  Population Tubulin-Different-Phenotype (%): 80%
  Total Cell Count: 137
[5]
  Population Apoptotic (%): 45%
  Population Fragmented Nuclei (%): 11%
  Population Healthy Nuclei (%): 66%
  Population Hoechst High Intensity Objects (%): 7%
  Population Membrane Permeable-Phenotype (%): 0%
  Population Mitochondria Different-Phenotype (%): 27%
  Population Mitotic Cells (%): 54%
  Population Normal (%): 92%
  Population Pyknosed Nuclei (%): 21%
  Population Tubulin-Different-Phenotype (%): 73%
  Total Cell Count: 119
[6]
  Population Apoptotic (%): 52%
  Population Fragmented Nuclei (%): 28%
  Population Healthy Nuclei (%): 54%
  Population Hoechst High Intensity Objects (%): 9%
  Population Membrane Permeable-Phenotype (%): 1%
  Population Mitochondria Different-Phenotype (%): 10%
  Population Mitotic Cells (%): 47%
  Population Normal (%): 90%
  Population Pyknosed Nuclei (%): 16%
  Population Tubulin-Different-Phenotype (%): 56%
  Total Cell Count: 111
[7]
  Population Apoptotic (%): 66%
  Population Fragmented Nuclei (%): 11%
  Population Healthy Nuclei (%): 65%
  Population Hoechst High Intensity Objects (%): 3%
  Population Membrane Permeable-Phenotype (%): 0%
  Population Mitochondria Different-Phenotype (%): 42%
  Population Mitotic Cells (%): 33%
  Population Normal (%): 96%
  Population Pyknosed Nuclei (%): 22%
  Population Tubulin-Different-Phenotype (%): 87%
  Total Cell Count: 122
[8]
  Population Apoptotic (%): 57%
  Population Fragmented Nuclei (%): 30%
  Population Healthy Nuclei (%): 51%
  Population Hoechst High Intensity Objects (%): 8%
  Population Membrane Permeable-Phenotype (%): 3%
  Population Mitochondria Different-Phenotype (%): 34%
  Population Mitotic Cells (%): 42%
  Population Normal (%): 91%
  Population Pyknosed Nuclei (%): 18%
  Population Tubulin-Different-Phenotype (%): 81%
  Total Cell Count: 124
[9]
  Population Apoptotic (%): 70%
  Population Fragmented Nuclei (%): 19%
  Population Healthy Nuclei (%): 55%
  Population Hoechst High Intensity Objects (%): 7%
  Population Membrane Permeable-Phenotype (%): 1%
  Population Mitochondria Different-Phenotype (%): 26%
  Population Mitotic Cells (%): 29%
  Population Normal (%): 92%
  Population Pyknosed Nuclei (%): 24%
  Population Tubulin-Different-Phenotype (%): 70%
  Total Cell Count: 118
[10]
  Population Apoptotic (%): 57%
  Population Fragmented Nuclei (%): 31%
  Population Healthy Nuclei (%): 48%
  Population Hoechst High Intensity Objects (%): 9%
  Population Membrane Permeable-Phenotype (%): 2%
  Population Mitochondria Different-Phenotype (%): 20%
  Population Mitotic Cells (%): 42%
  Population Normal (%): 90%
  Population Pyknosed Nuclei (%): 20%
  Population Tubulin-Different-Phenotype (%): 62%
  Total Cell Count: 103
[11]
  Population Apoptotic (%): 70%
  Population Fragmented Nuclei (%): 17%
  Population Healthy Nuclei (%): 53%
  Population Hoechst High Intensity Objects (%): 10%
  Population Membrane Permeable-Phenotype (%): 0%
  Population Mitochondria Different-Phenotype (%): 53%
  Population Mitotic Cells (%): 29%
  Population Normal (%): 89%
  Population Pyknosed Nuclei (%): 29%
  Population Tubulin-Different-Phenotype (%): 89%
  Total Cell Count: 117
[12]
  Population Apoptotic (%): 71%
  Population Fragmented Nuclei (%): 39%
  Population Healthy Nuclei (%): 43%
  Population Hoechst High Intensity Objects (%): 7%
  Population Mitochondria Different-Phenotype (%): 30%
  Population Mitotic Cells (%): 28%
  Population Normal (%): 92%
  Population Pyknosed Nuclei (%): 16%
  Population Tubulin-Different-Phenotype (%): 85%
  Total Cell Count: 136

— ChEMBL document CHEMBL5058577, “EUbOPEN Chemogenomics Library 2 (Multiplex)” (2022)
